Key:
MT4 = test: Cytotoxicity against human MT4 cells by cell based assay
Summary of the method: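 Cytotoxicity in MT4 cells from cell-based assays gave a 50% cytotoxic concentration, reported as a median with first- to third-quartile values over the stated number of experiments.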

[1] = test system: Human immunodeficiency virus 2; test: Antiviral activity against Human immunodeficiency virus 2 ROD infected in human MT4 cells assessed as reduction in virus induced cytopathicity; format: functional, organism-based; conditions: Human immunodeficiency virus 2, ISOLATE ROD
Summary of the method: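 MT4 cells (1.5 × 10^5/ml) infected with HIV (MOI 0.01) were added to serial compound dilutions and incubated 5 days at 37°C in 5% CO2. Protection from virus-induced cell death was read by MTT tetrazolium colorimetry, giving an EC50 in micromolar.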

[2] = test system: Human immunodeficiency virus 1; test: Antiviral activity against Human immunodeficiency virus 1 subtype E isolate 93TH073 infected in human PBMC cells by cell based assay; conditions: Human immunodeficiency virus 1, subtype E 93TH073, PBMC
[3] = test system: Human immunodeficiency virus 1; test: Antiviral activity against Human immunodeficiency virus 1 subtype C isolate 92BR025 infected in human PBMC cells by cell based assay; conditions: Human immunodeficiency virus 1, subtype C isolate 92BR025, PBMC
[4] = test system: Human immunodeficiency virus 1; test: Antiviral activity against Human immunodeficiency virus 1 subtype F1 infected in human MT4 cells assessed as reduction in virus induced cytopathicity; format: functional, organism-based; conditions: Human immunodeficiency virus 1, subtype F1, MT4
Summary of the method: (§1)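 Recombinant viruses were made by recombining patient-derived HIV-1 RT-PR sequences into an RT-PR-deleted HXB2 proviral clone transfected into MT4 cells. Subtype was assigned from PR/RT sequence by Smith-Waterman alignment to HXB2. MT4 cells (1.5 × 10^5/ml) were infected at MOI 0.01 with serially diluted compound for 5 days at 37°C. Viability was read by MTT and EC50 derived.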

[5] = test system: Human immunodeficiency virus 1; test: Antiviral activity against Human immunodeficiency virus 1 subtype G isolate RU132 infected in human PBMC cells by cell based assay; conditions: Human immunodeficiency virus 1, subtype G isolate RU132, PBMC
[6] = test system: Human immunodeficiency virus 1; test: Antiviral activity against Human immunodeficiency virus 1 subtype B isolate WEJO infected in human PBMC cells by cell based assay
[7] = test system: Human immunodeficiency virus 1; test: Antiviral activity against Human immunodeficiency virus 1 subtype E isolate 92TH006 infected in human PBMC cells by cell based assay; conditions: Human immunodeficiency virus 1, subtype E 92TH006, PBMC
[8] = test system: Human immunodeficiency virus 1; test: Antiviral activity against Human immunodeficiency virus 1 subtype BG infected in human MT4 cells assessed as reduction in virus induced cytopathicity; format: functional, organism-based; summary of the method: as §1
[9] = test system: Human immunodeficiency virus 1; test: Antiviral activity against Human immunodeficiency virus 1 subtype G isolate G3 infected in human PBMC cells by cell based assay; conditions: Human immunodeficiency virus 1, subtype G isolate G3, PBMC
[10] = test system: Human immunodeficiency virus 1; test: Antiviral activity against Human immunodeficiency virus 1 subtype F isolate 93BR029 infected in human PBMC cells by cell based assay; conditions: Human immunodeficiency virus 1, subtype F isolate 93BR029, PBMC
[11] = test system: Human immunodeficiency virus 1; test: Antiviral activity against Human immunodeficiency virus 1 subtype G infected in human MT4 cells assessed as reduction in virus induced cytopathicity; format: functional, organism-based; summary of the method: as §1
[12] = test system: Human immunodeficiency virus 1; test: Antiviral activity against Human immunodeficiency virus 1 subtype C infected in human MT4 cells assessed as reduction in virus induced cytopathicity; format: functional, organism-based; summary of the method: as §1
[13] = test system: Human immunodeficiency virus 1; test: Antiviral activity against Human immunodeficiency virus 1 subtype AG infected in human MT4 cells assessed as reduction in virus induced cytopathicity; format: functional, organism-based; summary of the method: as §1
[14] = test system: Human immunodeficiency virus 1; test: Antiviral activity against Human immunodeficiency virus 1 subtype A isolate 92RW020 infected in human PBMC cells by cell based assay; conditions: Human immunodeficiency virus 1, subtype A isolate 92RW020, PBMC
[15] = test system: Human immunodeficiency virus 1; test: Antiviral activity against Human immunodeficiency virus 1 subtype D isolate 92UG024 infected in human PBMC cells by cell based assay; conditions: Human immunodeficiency virus 1, subtype D 92UG024, PBMC
[16] = test system: Human immunodeficiency virus 1; test: Antiviral activity against Human immunodeficiency virus 1 subtype A1 infected in human MT4 cells assessed as reduction in virus induced cytopathicity; format: functional, organism-based; conditions: Human immunodeficiency virus 1, subtype A1, MT4; summary of the method: as §1
[17] = test system: Human immunodeficiency virus 1; test: Antiviral activity against Human immunodeficiency virus 1 subtype F isolate 93BR019 infected in human PBMC cells by cell based assay; conditions: Human immunodeficiency virus 1, subtype F isolate 93BR019, PBMC
[18] = test system: Human immunodeficiency virus 1; test: Antiviral activity against Human immunodeficiency virus 1 subtype O isolate BCF03 infected in human PBMC cells by cell based assay; conditions: Human immunodeficiency virus 1, subtype O isolate BCF03, PBMC
[19] = test system: Human immunodeficiency virus 1; test: Antiviral activity against Human immunodeficiency virus 1 subtype D isolate 92UG001 infected in human PBMC cells by cell based assay; conditions: Human immunodeficiency virus 1, subtype D isolate 92UG001, PBMC
[20] = test system: Human immunodeficiency virus 1; test: Antiviral activity against Human immunodeficiency virus 1 subtype A isolate 92UG029 infected in human PBMC cells by cell based assay; conditions: Human immunodeficiency virus 1, subtype A isolate 92UG029, PBMC
[21] = test system: Human immunodeficiency virus 1; test: Antiviral activity against Human immunodeficiency virus 1 subtype C isolate 93IN101 infected in human PBMC cells by cell based assay; conditions: Human immunodeficiency virus 1, subtype C isolate 93IN101, PBMC
[22] = test system: Human immunodeficiency virus 1; test: Antiviral activity against Human immunodeficiency virus 1 3B infected in human MT4 cells assessed as reduction in virus induced cytopathicity; format: functional, organism-based
Summary of the method: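 MT4 cells (1.5 × 10^5/ml) infected with HIV-1 IIIB at MOI 0.01 and added to serially diluted compound. Cultures incubated 5 days at 37°C under 5% CO2. Cell viability, as protection from virus-induced killing, read by MTT tetrazolium colorimetry. EC50 reported as median with first to third quartiles over n experiments.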

[23] = test system: Human immunodeficiency virus 1; test: Antiviral activity against Human immunodeficiency virus 1 subtype E isolate CMU08 infected in human PBMC cells by cell based assay; conditions: Human immunodeficiency virus 1, subtype E isolate CMU08, PBMC
[24] = test system: Human immunodeficiency virus 1; test: Antiviral activity against Human immunodeficiency virus 1 subtype AE infected in human MT4 cells assessed as reduction in virus induced cytopathicity; format: functional, organism-based; summary of the method: as §1
[25] = test system: Human immunodeficiency virus 1; test: Antiviral activity against Human immunodeficiency virus 1 subtype B isolate JR-CSF infected in human PBMC cells by cell based assay
[26] = test system: Human immunodeficiency virus 1; test: Antiviral activity against Human immunodeficiency virus 1 subtype D infected in human MT4 cells assessed as reduction in virus induced cytopathicity; format: functional, organism-based; summary of the method: as §1
[27] = test system: Human immunodeficiency virus 1; test: Antiviral activity against Human immunodeficiency virus 1 subtype O isolate BCF02 infected in human PBMC cells by cell based assay; conditions: Human immunodeficiency virus 1, subtype O isolate BCF02, PBMC
[28] = test system: Human immunodeficiency virus 1; test: Antiviral activity against Human immunodeficiency virus 1 subtype O misolate BCF01 infected in human PBMC cells by cell based assay; conditions: Human immunodeficiency virus 1, subtype O isolate BCF01, PBMC
[29] = test system: Human immunodeficiency virus 1; test: Antiviral activity against Human immunodeficiency virus 1 subtype D isolate 92UG035 infected in human PBMC cells by cell based assay; conditions: Human immunodeficiency virus 1, subtype D 92UG035, PBMC
[30] = test system: Human immunodeficiency virus 1; test: Antiviral activity against Human immunodeficiency virus 1 subtype F isolate 93BR020 infected in human PBMC cells by cell based assay; conditions: Human immunodeficiency virus 1, subtype F isolate 93BR020, PBMC
[31] = test system: Human immunodeficiency virus 1; test: Antiviral activity against Human immunodeficiency virus 1 subtype (H) infected in human MT4 cells assessed as reduction in virus induced cytopathicity; format: functional, organism-based; summary of the method: as §1
[32] = test system: Human immunodeficiency virus 1; test: Antiviral activity against Human immunodeficiency virus 1 subtype A isolate 92UG037 infected in human PBMC cells by cell based assay; conditions: Human immunodeficiency virus 1, subtype A isolate 92UG037, PBMC
[33] = test system: Human immunodeficiency virus 1; test: Antiviral activity against Human immunodeficiency virus 1 subtype B isolate 93BR021 infected in human PBMC cells by cell based assay; conditions: Human immunodeficiency virus 1, subtype B isolate 93BR021, PBMC
[34] = test system: Human immunodeficiency virus 1; test: Antiviral activity against Human immunodeficiency virus 1 subtype C isolate 93MW959 infected in human PBMC cells by cell based assay; conditions: Human immunodeficiency virus 1, subtype C isolate 93MW959, PBMC
[35] = test system: Human immunodeficiency virus 1; test: Antiviral activity against Human immunodeficiency virus 1 subtype G isolate JV1083 infected in human PBMC cells by cell based assay; conditions: Human immunodeficiency virus 1, subtype G isolate JV1083, PBMC

Question: Which Activity (MT4) does the source give for O=C1Nc2ccc(Cl)cc2[C@@](C#CC2CC2)(C(F)(F)F)O1 [EFAVIRENZ] here?
Answer: 40.02 µM

Question: What about the EC50 [1] of the same compound?
Answer: 24800 nM

Question: Which results are given for Cc1cc(C#N)cc(C)c1Oc1nc(Nc2ccc(C#N)cc2)nc(N)c1Br [ETRAVIRINE]?
Answer: EC50 [2]: 0.21 nM; EC50 [3]: 1.7 nM; EC50 [4]: 0.35 nM; EC50 [5]: 1.7 nM; EC50 [6]: 0.43 nM; EC50 [7]: 0.5 nM; EC50 [8]: 0.67 nM; EC50 [9]: 0.66 nM; EC50 [10]: 1.06 nM; EC50 [11]: 0.24 nM; EC50 [12]: 0.52 nM; EC50 [13]: 0.46 nM; EC50 [14]: 0.48 nM; EC50 [15]: 3.18 nM; EC50 [16]: 1.39 nM; EC50 [17]: 0.46 nM; EC50 [18]: 149 nM; Activity (MT4): > 64 µM; EC50 [19]: 0.9 nM; EC50 [20]: 1.45 nM; EC50 [21]: 2.72 nM; EC50 [22]: 2.73 nM; EC50 [23]: 3.47 nM; EC50 [24]: 0.65 nM; EC50 [1]: 5670 nM; EC50 [25]: 1.02 nM; EC50 [26]: 1.13 nM; EC50 [27]: 52.8 nM; EC50 [28]: 16.4 nM; EC50 [29]: 0.44 nM; EC50 [30]: 1.08 nM; EC50 [31]: 0.51 nM; EC50 [32]: 1.42 nM; EC50 [33]: 1.35 nM; EC50 [34]: 1.01 nM; EC50 [35]: 1.45 nM
